This is an account of results in ChEMBL document CHEMBL4414560, “Goniolanceolatins A-H, Cytotoxic Bis-styryllactones from Goniothalamus lanceolatus” (J Nat Prod, 2019).

One assay has as its system HCC 2998. The assay can be described thus: Cytotoxicity against human HCC2998 cells assessed as reduction in cell viability incubated fpr 72 hrs by celltiter-glo luminescent cell viability assay. It counts as functional, cell-based. Particulars: HCC 2998, 72 h. A digest of the protocol: (§1)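 Cell lines from ATCC, grown in RPMI-1640 with 10% FBS, 100 IU/mL penicillin and 100 μg/mL streptomycin at 37 °C, 5% CO2. Seeded for 24 h, then exposed to compound for 72 h. Viability read by CellTiter-Glo luminescence. IC50 is the concentration killing 50% of cells, reported as mean ± S.D. of at least three independent experiments. Cisplatin-treated cells served for validation.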
A general note: Cellular ATP, detected with luciferase, serves as a proxy for viable cell number.

The next assay concerns A549. The assay can be described thus: Cytotoxicity against human A549 cells assessed as reduction in cell viability incubated fpr 72 hrs by celltiter-glo luminescent cell viability assay. It counts as functional, cell-based. Particulars: A549, 72 h. A digest of the protocol: as §1
The subject of another assay is SW48. The experiment in a line: Cytotoxicity against human SW48 cells assessed as reduction in cell viability incubated fpr 72 hrs by celltiter-glo luminescent cell viability assay. It counts as functional, cell-based. Particulars: SW48, 72 h. A digest of the protocol:
as §1

A further assay has as its system Caco-2. The assay can be described thus: Cytotoxicity against human Caco2 cells assessed as reduction in cell viability incubated fpr 72 hrs by celltiter-glo luminescent cell viability assay. In kind it is functional, cell-based. Particulars: Caco-2, 72 h. A digest of the protocol: as §1
The next assay concerns MRC5. The assay can be described thus: Cytotoxicity against human MRC5 cells assessed as reduction in cell viability incubated fpr 72 hrs by celltiter-glo luminescent cell viability assay. In kind it is cell-based. Particulars: MRC5, 72 h. An outline of the steps: as §1
Another assay deals with NCI-H23. The assay can be described thus: Cytotoxicity against human NCI-H23 cells assessed as reduction in cell viability incubated fpr 72 hrs by celltiter-glo luminescent cell viability assay. It counts as functional, cell-based. Particulars: NCI-H23, 72 h. An outline of the steps: (§2)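 Lung cancer lines received as gifts from the National Cancer Institute, Selangor, Malaysia, incubated at 37 °C, 5% CO2. Cells plated for 24 h, then drug-exposed for 72 h. Luminescent CellTiter-Glo viability read-out. IC50 is the concentration killing 50% of cells, reported as mean ± S.D. from at least three independent experiments. Cisplatin-treated cells used for validation.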

The test system of a further assay is NCI-H1299. The experiment in a line: Cytotoxicity against human NCI-H1299 cells assessed as reduction in cell viability incubated fpr 72 hrs by celltiter-glo luminescent cell viability assay. It counts as functional, cell-based. Particulars: NCI-H1299, 72 h. A digest of the protocol: as §2
In a further assay the test system is Calu-1. The experiment in a line: Cytotoxicity against human Calu1 cells assessed as reduction in cell viability incubated fpr 72 hrs by celltiter-glo luminescent cell viability assay. In kind it is functional, cell-based. Particulars: Calu-1, 72 h. A digest of the protocol:
as §1

Another assay deals with HCT-116. The assay can be described thus: Cytotoxicity against human HCT116 cells assessed as reduction in cell viability incubated fpr 72 hrs by celltiter-glo luminescent cell viability assay. It counts as functional, cell-based. Particulars: HCT-116, 72 h. An outline of the steps:
as §1

The next assay deals with CCD-841CoN. The experiment in a line: Cytotoxicity against human CCD-841-CoN cells assessed as reduction in cell viability incubated fpr 72 hrs by celltiter-glo luminescent cell viability assay. In kind it is cell-based. A digest of the protocol:
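Noncancerous colorectal CCD 841 CoN cells kept in DMEM with 20% FBS, 100 IU/mL penicillin and 100 μg/mL streptomycin at 37 °C, 5% CO2. Plated 24 h, then treated 72 h. Viability by CellTiter-Glo luminescence. IC50 is the 50%-kill concentration, given as mean ± S.D. from at least three independent experiments. Cisplatin used for validation.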

Molecules are shown by their SMILES.

As a reminder, the IC50 is the midpoint of a concentration-inhibition curve.

As to `CC(=O)O[C@@H](c1ccccc1)[C@@H](O[C@@H]1[C@@H]2C[C@@H](CC(=O)O2)O[C@H]1c1ccccc1)[C@@H]1CC=CC(=O)O1`, the IC50 was more than 10 µM with HCC 2998; more than 10 µM with A549; more than 10 µM in the assay with SW48; more than 10 µM in the assay on Caco-2; more than 100 µM in the assay on MRC5; 9.3 µM in the assay on NCI-H23. For the same molecule, the IC50 in the assay with NCI-H1299 is more than 10 µM; with Calu-1, more than 10 µM; in the assay with HCT-116, 9.5 µM; with CCD-841CoN, more than 100 µM.

Regarding `O=C1C=CC[C@@H]([C@H](O)[C@H](O[C@@H](c2ccccc2)[C@@H](O)[C@@H]2CC=CC(=O)O2)c2ccccc2)O1`, the IC50 in the assay on HCC 2998 is 2.9 µM; in the assay with A549, 7.8 µM; with SW48, 4.1 µM; in the assay on Caco-2, more than 10 µM; in the assay with MRC5, more than 100 µM; with NCI-H23 it was 3.2 µM. The IC50 was 7.1 µM with NCI-H1299, 5.4 µM in the assay on Calu-1, 5.9 µM in the assay on HCT-116 and more than 100 µM with CCD-841CoN.

As to `O=C1C=CC[C@@H]([C@H](O)[C@@H](O[C@H]([C@@H]2CC=CC(=O)O2)[C@@H](O)c2ccccc2)c2ccccc2)O1`, the IC50 in the assay on HCC 2998 is more than 10 µM; in the assay on A549 it was more than 10 µM; with SW48, 5.5 µM; with Caco-2, more than 10 µM; with MRC5 it was more than 100 µM; in the assay with NCI-H23, 5.2 µM. In addition, the IC50 is 9.5 µM in the assay on NCI-H1299, 7.5 µM in the assay with Calu-1, 8 µM in the assay with HCT-116 and more than 100 µM in the assay on CCD-841CoN.

Regarding `CC(=O)O[C@@H]([C@@H]1CC=CC(=O)O1)[C@H](O[C@@H](c1ccccc1)[C@@H](O)[C@@H]1CC=CC(=O)O1)c1ccccc1`, the IC50 in the assay with HCC 2998 is more than 10 µM; in the assay with A549, 6.4 µM; in the assay on SW48, 4.1 µM; in the assay on Caco-2 it was 7 µM; in the assay on MRC5, more than 100 µM; with NCI-H23 it was 2.6 µM. Moreover, the IC50 in the assay on NCI-H1299 was 4.6 µM; in the assay on Calu-1 it was 2.2 µM; with HCT-116 it was 4.1 µM; with CCD-841CoN, more than 100 µM.
